Activity calls are given as the source filed them. The calls are words filed in the database; no cut-off is given here.
biological target: T1, Mitogen-activated protein kinase 1 (Homo sapiens, UniProt P28482); assay: Binding to phosphorylated ERK2 (unknown origin) by temperature dependent fluorescence (TdF) assay
T1 sequence (P28482 whole entry): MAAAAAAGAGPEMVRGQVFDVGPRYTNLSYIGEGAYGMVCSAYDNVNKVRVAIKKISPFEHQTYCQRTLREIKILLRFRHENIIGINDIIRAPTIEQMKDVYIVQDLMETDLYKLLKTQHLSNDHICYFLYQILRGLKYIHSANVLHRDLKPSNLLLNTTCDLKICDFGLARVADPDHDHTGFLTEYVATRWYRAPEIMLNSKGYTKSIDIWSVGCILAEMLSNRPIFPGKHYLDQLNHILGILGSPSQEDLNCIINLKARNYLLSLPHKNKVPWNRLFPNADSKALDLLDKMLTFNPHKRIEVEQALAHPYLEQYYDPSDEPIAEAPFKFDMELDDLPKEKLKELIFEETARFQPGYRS

Kd [nM]	Compound
> 10000	O=C(NOC[C@H](O)CO)c1ccc(F)c(F)c1Nc1ccc(I)cc1F [MIRDAMETINIB]
330	O=C(Nc1ccc(O)c(Cl)c1)[C@@H]1CCN(CC(=O)N2CCN(c3ccc(-c4ccoc4)cc3)CC2)C1

biological target: Mitogen-activated protein kinase 1 (Mus musculus) (UniProt P63085); assay: Inhibition of inactive ERK2 (mouse) coupled with human MEK1 using IMAP peptide substrate after 30 mins by coupled ERK2 assay
Sequence (P63085 whole entry, looked up): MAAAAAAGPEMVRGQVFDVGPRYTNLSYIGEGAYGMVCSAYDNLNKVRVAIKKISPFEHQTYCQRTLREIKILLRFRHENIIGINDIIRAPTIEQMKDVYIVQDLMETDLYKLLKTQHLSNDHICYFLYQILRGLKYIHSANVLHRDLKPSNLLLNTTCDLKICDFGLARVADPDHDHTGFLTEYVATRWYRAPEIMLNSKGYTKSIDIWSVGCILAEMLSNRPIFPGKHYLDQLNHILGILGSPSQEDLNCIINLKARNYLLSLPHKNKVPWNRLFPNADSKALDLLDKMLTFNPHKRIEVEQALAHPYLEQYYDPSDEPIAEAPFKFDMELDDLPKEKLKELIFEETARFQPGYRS

IC50 [nM]	Compound
25	O=C(NOC[C@H](O)CO)c1ccc(F)c(F)c1Nc1ccc(I)cc1F [MIRDAMETINIB]
1400	O=C(Nc1ccc(O)c(Cl)c1)[C@@H]1CCN(CC(=O)N2CCN(c3ccc(-c4ccoc4)cc3)CC2)C1

biological target: T1, Mitogen-activated protein kinase 1; assay: Binding to unphosphorylated ERK2 (unknown origin) by temperature dependent fluorescence (TdF) assay

Kd [nM]	Compound
> 10000	O=C(NOC[C@H](O)CO)c1ccc(F)c(F)c1Nc1ccc(I)cc1F [MIRDAMETINIB]
120	O=C(Nc1ccc(O)c(Cl)c1)[C@@H]1CCN(CC(=O)N2CCN(c3ccc(-c4ccoc4)cc3)CC2)C1

biological target: T2, Dual specificity mitogen-activated protein kinase kinase; MEK1/2 (Homo sapiens) (UniProt P36507+Q02750); assay: Binding affinity to phosphorylated MEK (unknown origin) by temperature dependent fluorescence (TdF) assay
T2 sequence (P36507 whole entry, looked up): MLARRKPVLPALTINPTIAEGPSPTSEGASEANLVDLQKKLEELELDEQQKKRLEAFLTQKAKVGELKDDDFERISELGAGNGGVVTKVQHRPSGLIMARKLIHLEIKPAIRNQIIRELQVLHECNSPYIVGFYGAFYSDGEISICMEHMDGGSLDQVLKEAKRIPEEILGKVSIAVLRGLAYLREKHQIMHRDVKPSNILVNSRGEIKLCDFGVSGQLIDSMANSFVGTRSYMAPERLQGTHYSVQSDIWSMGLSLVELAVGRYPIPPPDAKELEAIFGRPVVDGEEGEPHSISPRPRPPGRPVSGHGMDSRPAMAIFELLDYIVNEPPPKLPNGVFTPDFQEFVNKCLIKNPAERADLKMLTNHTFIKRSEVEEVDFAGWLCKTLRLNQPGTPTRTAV
T2 sequence (Q02750 whole entry, looked up): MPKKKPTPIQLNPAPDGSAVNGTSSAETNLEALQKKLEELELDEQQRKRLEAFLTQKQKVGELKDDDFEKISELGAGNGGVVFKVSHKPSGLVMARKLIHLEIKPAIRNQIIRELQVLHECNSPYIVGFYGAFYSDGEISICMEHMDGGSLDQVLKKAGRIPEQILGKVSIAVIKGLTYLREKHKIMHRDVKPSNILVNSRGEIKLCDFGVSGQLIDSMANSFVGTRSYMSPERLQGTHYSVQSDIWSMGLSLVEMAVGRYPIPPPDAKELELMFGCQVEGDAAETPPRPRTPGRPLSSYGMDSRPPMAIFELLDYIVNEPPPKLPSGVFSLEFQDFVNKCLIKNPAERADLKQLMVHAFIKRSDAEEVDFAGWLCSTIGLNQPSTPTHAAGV

Activity	Compound
inactive	O=C(Nc1ccc(O)c(Cl)c1)[C@@H]1CCN(CC(=O)N2CCN(c3ccc(-c4ccoc4)cc3)CC2)C1

biological target: T1, Mitogen-activated protein kinase 1; assay: Inhibition of activated ERK2 (unknown origin) using IMAP peptide substrate after 30 mins by activated ERK2 assay
Summary of the method: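 IMAP fluorescence-polarization assay. Started with 1 μM substrate peptide (100 nM fluorescein-labelled) and 30 μM ATP. Run 30 min, stopped with IMAP beads, read after 30 min. N = 2.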

IC50 [nM]	Compound
> 40000	O=C(NOC[C@H](O)CO)c1ccc(F)c(F)c1Nc1ccc(I)cc1F [MIRDAMETINIB]
5500	O=C(Nc1ccc(O)c(Cl)c1)[C@@H]1CCN(CC(=O)N2CCN(c3ccc(-c4ccoc4)cc3)CC2)C1

biological target: T2, Dual specificity mitogen-activated protein kinase kinase; MEK1/2 (Homo sapiens); assay: Binding affinity to unphosphorylated MEK (unknown origin) by temperature dependent fluorescence (TdF) assay

Activity	Compound
inactive	O=C(Nc1ccc(O)c(Cl)c1)[C@@H]1CCN(CC(=O)N2CCN(c3ccc(-c4ccoc4)cc3)CC2)C1
